One experiment has as its target T1, PfNMT (Plasmodium falciparum, UniProt Q9U419).
T1 sequence (Q9U419 1-410): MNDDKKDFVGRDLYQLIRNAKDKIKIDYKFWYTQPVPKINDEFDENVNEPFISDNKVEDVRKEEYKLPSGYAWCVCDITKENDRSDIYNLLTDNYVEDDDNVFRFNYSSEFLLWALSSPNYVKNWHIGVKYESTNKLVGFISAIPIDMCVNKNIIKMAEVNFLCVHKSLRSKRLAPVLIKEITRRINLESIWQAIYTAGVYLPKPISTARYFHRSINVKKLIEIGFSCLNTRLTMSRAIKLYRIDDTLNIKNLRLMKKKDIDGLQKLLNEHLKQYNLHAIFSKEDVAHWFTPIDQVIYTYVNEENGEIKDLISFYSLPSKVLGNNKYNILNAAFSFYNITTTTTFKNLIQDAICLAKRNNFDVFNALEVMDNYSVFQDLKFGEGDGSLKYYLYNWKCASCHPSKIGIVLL
The experiment is described as follows: NMT enzyme inhibition assay. In kind it is biochemical, P. falciparum. The settings on record: for activity drop vs. 4 / lower inhibition vs. 4: compared with compound 4; for lower inhibition vs. 4: shorter or longer spacers than the methylene ester. The method, boiled down:
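Stopped with streptavidin PVT beads in pH 4 stop solution; scintillation counted. No-inhibitor wells set 100%, no-enzyme wells 0%. Test compound 500 μM to 2 nM, in duplicate. IC50 by nonlinear regression, averaged from two independent curves.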

The next experiment has as its target T2, HsNMT1 (Homo sapiens, UniProt P30419).
T2 sequence (P30419 109-496 limits assumed): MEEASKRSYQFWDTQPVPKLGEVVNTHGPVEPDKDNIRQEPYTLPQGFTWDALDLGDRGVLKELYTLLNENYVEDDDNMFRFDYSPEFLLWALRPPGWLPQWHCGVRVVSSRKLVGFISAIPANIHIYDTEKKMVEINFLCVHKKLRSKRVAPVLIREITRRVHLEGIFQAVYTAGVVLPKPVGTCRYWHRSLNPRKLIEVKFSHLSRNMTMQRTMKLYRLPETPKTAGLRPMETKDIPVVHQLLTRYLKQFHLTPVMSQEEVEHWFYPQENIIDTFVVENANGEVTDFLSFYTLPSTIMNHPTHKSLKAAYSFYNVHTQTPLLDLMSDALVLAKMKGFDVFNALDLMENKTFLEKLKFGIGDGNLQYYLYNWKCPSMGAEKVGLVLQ
The experiment in a line: NMT enzyme inhibition assay. It counts as biochemical.

For the next experiment, the system named is P. falciparum, 3D7 line. The experiment is described as follows: P. falciparum inhibition assay. In kind it is cell-based. As to conditions: synchronized P. falciparum trophozoites (3D7 line). The method, boiled down:
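Synchronous late-trophozoite cultures (1% parasitemia, 2% hematocrit) with test compound in 0.5% DMSO, 48 h at 37 °C. Aliquots stained with hydroethidine (1:200 dilution of 10 mg/mL stock in PBS), 20 min at 37 °C; 50,000 cells counted by flow cytometry. Untreated parasites and uninfected RBCs are the controls; % inhibition computed.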

For the next experiment, the target named is T3, HsNMT1 Y296A (Homo sapiens, UniProt P30419, Y296A).
T3 sequence (P30419 109-496 Y296A limits assumed): T2 sequence (P30419 109-496 limits assumed) with Y188A
The experiment is described as follows: NMT enzyme inhibition assay. In kind it is biochemical. As to conditions: HsNMT1 Y296A vs wild type.

Residue numbers refer to the chain shown, from its start. pIC50: −log10 of the molar value.

Consider `CCOC(=O)c1oc2cccc(OCCCNCc3cccnc3)c2c1C` [Compound 1, reference compound], for which, at PfNMT, the “PfNMT inhibition (in words)” value is recorded as “moderate inhibition”. Further, the “selectivity over human NMT1 (in words)” value at HsNMT1 was “promising selectivity”. With `O=S(=O)(Cc1ccccc1)c1cc2c(OC3CCNCC3)cccc2o1` [Compound 24, 4-{[2-(Phenylmethane)sulfonyl-1-benzofuran-4-yl]oxy}piperidine], the “PfNMT inhibition (in words)” value on PfNMT is on record as “dramatic loss of activity”.

Take `Cc1c(-c2nc(Cc3ccccc3)no2)oc2cccc(OC3CCNCC3)c12` [Compound 25]: the “PfNMT inhibition (in words)” value at PfNMT is “promising potency”.

With `Cc1c(C(=O)/C=C/c2ccccc2)oc2cccc(OC3CCNCC3)c12` [Compound 23, (2E)-1-[3-Methyl-4-(piperidin-4-yloxy)-1-benzofuran-2-yl]-3-phenylprop-2-en-1-one], on PfNMT (PfNMT inhibition, compared with compound 22), the “improvement in affinity vs. 22” value was 3 fold. As to `Cc1c(COCc2ccccc2)oc2cccc(OC3CCNCC3)c12` [Compound 21, 4-({2-[(Benzyloxy)methyl]-3-methyl-1-benzofuran-4-yl}oxy)-piperidine], at PfNMT (PfNMT inhibition), the “activity drop vs. 4” value was 40 fold.

Regarding `Cc1c(CCc2ccccc2)oc2cccc(OC3CCNCC3)c12` [Compound 18, 4-{[3-Methyl-2-(2-phenylethyl)-1-benzofuran-4-yl]oxy}piperidine], on PfNMT, the “PfNMT inhibition (in words)” value is “does not confer inhibitory activity”. For `Cc1c(C(=O)Oc2ccccc2)oc2cccc(OC3CCNCC3)c12` [Compound 3, Phenyl 3-methyl-4-(piperidin-4-yloxy)-1-benzofuran-2-carboxylate], at PfNMT, the “lower inhibition vs. 4” value was 10- to 100 fold.

`Cc1c(C(=O)CCc2ccccc2)oc2cccc(OC3CCNCC3)c12` [Compound 22]: the “activity drop vs. 4” value at PfNMT (PfNMT inhibition) is 40 fold. `Cc1c(C(=O)OCCCc2ccccc2)oc2cccc(OC3CCNCC3)c12` [Compound 8]: on PfNMT, the “lower inhibition vs. 4” value is listed as 10- to 100 fold. As to `Cc1c(C(=O)OCc2ccccc2)oc2cccc(OC3CCNCC3)c12` [Compound 4], the “anti-plasmodial effect in vitro (in words)” value in the experiment with P. falciparum, 3D7 line is given as “highest anti-parasitic activity”. Turning to `CCOC(=O)c1oc2cccc(OC3CCNCC3)c2c1C` [Compound 2, Ethyl 3-methyl-4-(piperidin-4-yloxy) benzofuran-2-carboxylate], the “activity improvement over 1” value on PfNMT (PfNMT inhibition, compared with compound 1) was determined as 3 fold. Further, at HsNMT1, the “selectivity over human NMT1 (in words)” value is listed as “good human selectivity”. In the case of `COc1cccc(COC(=O)c2oc3cccc(OC4CCNCC4)c3c2C)c1` [Compound 26], the “PfNMT inhibition (in words)” value at PfNMT is listed as “comparable potency to the parent compound 4”. Moreover, on HsNMT1, the “HsNMT1 inhibition (in words)” value is reported as “weak inhibition”. The “increase in affinity on mutation of the human NMT” value on HsNMT1 Y296A is “four- to five-fold”. For the molecule `Cc1c(C(=O)OCCc2ccccc2)oc2cccc(OC3CCNCC3)c12` [Compound 7], the “lower inhibition vs. 4” value at PfNMT is reported as 10- to 100 fold. For orientation: pIC50 means the IC50 on a negative log10 scale, so that one unit is a factor of ten. Lower therefore signals a high IC50. `Cc1c(C(=O)NC(C)C)oc2cccc(OC3CCNCC3)c12` [Compound 9, N-isopropyl-3-methyl-4-(piperidin-4-yloxy)benzofuran-2-carboxamide] gave a negative-log IC50 (pIC50) against PfNMT of under 3.70. On PfNMT, `Cc1c(C(=O)NC2CCCCC2)oc2cccc(OC3CCNCC3)c12` [Compound 10] had a pIC50 of under 4.00.
